Laboratory results published in ChEMBL document CHEMBL4732055, “Discovery of fast-acting dual-stage antimalarial agents by profiling pyridylvinylquinoline chemical space via copper catalyzed azide-alkyne cycloadditions” (Eur J Med Chem, 2021).
Active and inactive are the calls of the source. The rule behind the calls is not given here.

What was measured:
Plasmodium falciparum [1] = experiment: Antiplasmodial activity against chloroquine-resistant Plasmodium falciparum Dd2 infected in erythrocytes assessed as reduction in parasite growth after 72 hrs by SYBR green I staining based fluorescence assay; assay type: functional, organism-based; settings: Dd2, Erythrocyte
In short: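 Asexual P. falciparum cultures at 1% parasitemia and 1% hematocrit, given serial dilutions in DMSO (0.1% maximum), were incubated 72 h at 37 °C in 5% CO2. Plates were frozen, thawed and lysed with Tris/saponin/EDTA/Triton X-100 buffer containing SYBR Green I, then kept 1 h dark at room temperature. Fluorescence was read at 485 excitation/530 emission. EC50 came from non-linear dose-response curves.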

[2] = Stability in mouse liver microsomes assessed as parent compound remaining at 1 uM after 15 mins in presence of NADPH regenerating system by LC/MS analysis; assay type: ADME, Microsome; settings: read-out: Stabilty
In short: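 Compound at 1 μM final (from 25 μM DMSO stock) with 0.5 mg/mL mouse liver microsomes, NADPH-regenerating system (1.3 mM NADP, 3.3 mM glucose 6-phosphate, 3.3 mM MgCl2, 0.4 U/mL G6PDH) in 0.1 M potassium phosphate pH 7.4, 37 °C with shaking. Aliquots quenched in cold acetonitrile, centrifuged, quantified by LC/MS as percent parent remaining relative to T = 0; CLint and t1/2 reported.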

Plasmodium falciparum [3] = experiment: Antiplasmodial activity against chloroquine-sensitive Plasmodium falciparum 3D7 infected in erythrocytes assessed as reduction in parasite growth after 72 hrs by SYBR green I staining based fluorescence assay; assay type: functional, organism-based; settings: 3D7, Erythrocyte
In short: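 Compound dilutions in DMSO (max 0.1% DMSO) added to P. falciparum culture at 1% parasitemia, 1% hematocrit; 72 h at 37 °C, 5% CO2. Plates frozen, thawed, lysed with buffer containing saponin, Triton X-100, EDTA and SYBR Green I; 1 h dark at room temperature; fluorescence ex 485/em 530. EC50 from non-linear dose-response curves.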

HepG2 = experiment: Cytotoxicity against human HepG2 cells assessed as reduction in cell viability after 48 hrs by MTS assay; assay type: cell-based; settings: HepG2, 48 h
In short: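 HepG2 cells seeded at 2250 per well, grown 24 h at 37 °C, 5% CO2. Serial compound dilutions starting at 25 μM added for a further 48 h. MTS reagent added for 3 h at 37 °C; viability read as absorbance at 490 nm.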

Plasmodium falciparum [4] = experiment: Antimalarial activity against Plasmodium falciparum RKL9 gametocytes incubated for 48 hrs by Giemsa staining based assay; assay type: functional, organism-based; settings: RKL9, 48 h
Plasmodium falciparum [5] = experiment: Parasiticidal activity against chloroquine-resistant Plasmodium falciparum Dd2 infected in erythrocytes assessed as reduction in parasitemia at 50 nM incubated for 24 to 48 hrs followed by compound washout and then incubated for 96 hrs by Giemsa staining based microscopic analysis; assay type: functional, organism-based; settings: time 24-48 hrs
Plasmodium falciparum [6] = experiment: Parasiticidal activity against chloroquine-resistant Plasmodium falciparum Dd2 infected in erythrocytes assessed as reduction in parasitemia at 6.6 nM incubated for 6 to 12 hrs followed by compound washout and then incubated for 96 hrs by Giemsa staining based microscopic analysis; assay type: functional, organism-based; settings: time 6-12 hrs
Hemozoin [7] = experiment: Inhibition of beta-hematin formation at 12.5 to 200 uM after 16 hrs by inverted microscopic analysis; settings: dose 12.5-200 µM
Plasmodium falciparum [8] = experiment: Antiplasmodial activity against synchronized chloroquine-resistant Plasmodium falciparum Dd2 assessed as prevention of parasite cell cycle progression at 5 times of EC50 treated with compound at 6 to 30 hrs post invasion and measured after 12 hrs by Giemsa staining-based microscopic analysis; assay type: functional, organism-based
In short: (§1)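 Samples taken at 12 h intervals were made into Giemsa-stained thin smears and scored by microscopy for intraerythrocytic stage and development, against untreated control cultures.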

Plasmodium falciparum [9] = experiment: Antiplasmodial activity against synchronized chloroquine-resistant Plasmodium falciparum Dd2 assessed as appearance of large vacuoles at 5 times of EC50 treated with compound at 6 to 42 hrs post invasion and measured after 12 hrs by Giemsa staining-based microscopic analysis; assay type: functional, organism-based; in short: as §1
Plasmodium falciparum [10] = experiment: Antiplasmodial activity against synchronized chloroquine-resistant Plasmodium falciparum Dd2 assessed as morphological changes at 5 times of EC50 treated with compound at 6 hrs post invasion and measured after 12 hrs by Giemsa staining-based microscopic analysis; assay type: functional, organism-based; in short: as §1
Plasmodium falciparum [11] = experiment: Antiplasmodial activity against synchronized chloroquine-resistant Plasmodium falciparum Dd2 assessed as reduction in DNA content at 5 times of EC50 treated with compound at 42 hrs post invasion measured after 12 hrs by YOYO-1 staining-based flow cytometric analysis; assay type: functional, organism-based
Plasmodium falciparum [12] = experiment: Parasiticidal activity against chloroquine-resistant Plasmodium falciparum Dd2 infected in erythrocytes assessed as reduction in parasitemia at 5 times of EC50 incubated for 6 to 12 hrs followed by compound washout and then incubated for 96 hrs by Giemsa staining based microscopic analysis; assay type: functional, organism-based; settings: time 6-12 hrs
Plasmodium falciparum [13] = experiment: Antiplasmodial activity against early stage (II/III) gametocytes of Plasmodium falciparum 3D7 harboring luc7 incubated for 72 hrs by ONE-Glo luciferase assay; assay type: functional, organism-based; settings: 3D7, 72 h
In short: (§2)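 Gametocytes of the 3D7 luc7 line were induced by nutrient starvation and cleared of asexual parasites with heparin-treated medium. Stage II-III or IV-V gametocytes were Percoll-purified, and 50,000 per well were exposed 72 h to a 19-point gradient (0.038 nM to 10 μM). Read-out was ONE-Glo luciferase after 5 min with reagent. EC50 came from four-parameter variable-slope nonlinear regression.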

Plasmodium falciparum [14] = experiment: Antiplasmodial activity against synchronized chloroquine-resistant Plasmodium falciparum Dd2 assessed as reduction in DNA content at 5 times of EC50 treated with compound at 6 to 30 hrs post invasion measured after 12 hrs by YOYO-1 staining-based flow cytometric analysis; assay type: functional, organism-based
Plasmodium falciparum [15] = experiment: Antiplasmodial activity against late stage (IV/V) gametocytes of Plasmodium falciparum 3D7 harboring luc7 incubated for 72 hrs by ONE-Glo luciferase assay; assay type: functional, organism-based; settings: 3D7, 72 h; in short: as §2
Plasmodium falciparum [16] = experiment: Antiplasmodial activity against synchronized chloroquine-resistant Plasmodium falciparum Dd2 assessed as effect on schizont maturation and reinvasion of merozoite at 5 times of EC50 treated with compound at 42 hrs post invasion and measured after 12 hrs by Giemsa staining-based microscopic analysis; assay type: functional, organism-based; in short: as §1
Hemozoin [17] = experiment: Inhibition of beta-hematin formation after 16 hrs by inverted microscopic analysis

Row | SMILES | EC50 (Plasmodium falciparum [1]) | EC50 (Plasmodium falciparum [3]) | EC50 (HepG2) | other results
1 | Clc1ccc2nc(/C=C/c3ccncc3)cc(NCCCCn3cc(CN4CCOCC4)nn3)c2c1 | 0.17 µM | 0.23 µM | > 25 µM | remaining at 0.25 h, 1 µM [2]: < 50%
2 | O=C(Cn1cc(COc2ccc(Br)cc2)nn1)NCCNc1ccnc2cc(Cl)ccc12 | – | – | – | IC50 (Plasmodium falciparum [4]): 8.5 µM
3 | CCN(CC)Cc1cn(-c2cc(/C=C/c3ccncc3)nc3ccc(Cl)cc23)nn1 | 1.32 µM | – | – | –
4 | CN1CCN(Cc2cn(CCNc3cc(/C=C/c4ccncc4)nc4ccc(Cl)cc34)nn2)CC1 | > 10 µM | – | – | –
5 | C[C@H]1[C@@H](O)O[C@@H]2O[C@@]3(C)CC[C@H]4[C@H](C)CC[C@@H]1[C@@]24OO3 | – | – | – | Activity (Plasmodium falciparum [5]): Active
6 | OCCN1CCN(Cc2cn(CCNc3cc(/C=C/c4ccncc4)nc4ccc(Cl)cc34)nn2)CC1 | 4.27 µM | – | – | –
7 | Clc1ccc2nc(/C=C/c3ccncc3)cc(NCCCCn3cc(Cn4cccn4)nn3)c2c1 | 0.35 µM | 0.28 µM | 21.2 µM | remaining at 0.25 h, 1 µM [2]: < 50%
8 | O=C1c2ccccc2C(=O)N1Cc1cn(-c2cc(/C=C/c3ccncc3)nc3ccc(Cl)cc23)nn1 | 8.79 µM | – | – | –
9 | O=C1c2ccccc2C(=O)N1Cc1cn(CCNc2cc(/C=C/c3ccncc3)nc3ccc(Cl)cc23)nn1 | 1.07 µM | – | – | –
10 | O=C1C(O)=C([C@H]2CC[C@H](c3ccc(Cl)cc3)CC2)C(=O)c2ccccc21 | – | – | – | Activity (Plasmodium falciparum [6]): Active
11 | Clc1ccc2nc(/C=C/c3ccncc3)cc(-n3cc(CN4CCOCC4)nn3)c2c1 | > 10 µM | – | – | –
12 | Clc1ccc2nc(/C=C/c3ccncc3)cc(-n3cc(CN4CCCC4)nn3)c2c1 | 1.65 µM | – | – | –
13 | Clc1ccc2nc(/C=C/c3ccncc3)cc(NCCn3cc(CN4CCCCC4)nn3)c2c1 | 0.55 µM | 0.47 µM | 13.5 µM | –
14 | Clc1ccc2nc(/C=C/c3ccncc3)cc(-n3cc(CN4CCCCC4)nn3)c2c1 | 1.24 µM | – | – | –
15 | Clc1ccc2nc(/C=C/c3ccncc3)cc(NCCn3cc(Cn4cccn4)nn3)c2c1 | 1.18 µM | – | – | –
16 | CCN(CC)CCCC(C)Nc1ccnc2cc(Cl)ccc12 (stereo unspecified) | – | – | – | inhibition (Hemozoin [7]): Active
17 | Clc1ccc2nc(/C=C/c3ccncc3)cc(NCCn3cc(CN4CCCC4)nn3)c2c1 | 2.96 µM | – | – | –
18 | CN1CCN(Cc2cn(CCCCNc3cc(/C=C/c4ccncc4)nc4ccc(Cl)cc34)nn2)CC1 | 0.16 µM | 0.16 µM | 15.8 µM | remaining at 0.25 h, 1 µM [2]: < 50%
19 | O=C1S/C(=C\c2ccccc2)C(=O)N1Cc1cn(CCCCNc2cc(/C=C/c3ccncc3)nc3ccc(Cl)cc23)nn1 | 0.6 µM | 0.33 µM | > 25 µM | –
20 | OCCN1CCN(Cc2cn(-c3cc(/C=C/c4ccncc4)nc4ccc(Cl)cc34)nn2)CC1 | 1.66 µM | – | – | –
21 | Clc1ccc2nc(/C=C/c3ccncc3)cc(NCCn3cc(CN4CCOCC4)nn3)c2c1 | 1.85 µM | – | – | –
22 | CN1CCN(Cc2cn(-c3cc(/C=C/c4ccncc4)nc4ccc(Cl)cc34)nn2)CC1 | > 10 µM | – | – | –
23 | O=C1S/C(=C\c2ccccc2)C(=O)N1Cc1cn(CCNc2cc(/C=C/c3ccncc3)nc3ccc(Cl)cc23)nn1 | 0.24 µM | 0.44 µM | 5.73 µM | remaining at 0.25 h, 1 µM [2]: < 50%
24 | Clc1ccc2nc(/C=C/c3ccncc3)cc(NCCCCn3cc(CN4CCCCC4)nn3)c2c1 | 0.04 µM | 0.07 µM | 5.49 µM | Activity (Plasmodium falciparum [8]): Active; Activity (Plasmodium falciparum [9]): Active; Activity (Plasmodium falciparum [10]): inactive; Activity (Plasmodium falciparum [11]): inactive; remaining at 0.25 h, 1 µM [2]: < 50%; Activity (Plasmodium falciparum [12]): Active; EC50 (Plasmodium falciparum [13]): 0.95 µM; Activity (Plasmodium falciparum [14]): Active; EC50 (Plasmodium falciparum [15]): 0.89 µM; Activity (Plasmodium falciparum [16]): inactive; inhibition (Hemozoin [17]): Dose-dependent effect
25 | Clc1ccc2nc(/C=C/c3ccncc3)cc(NCCCCn3cc(CN4CCCC4)nn3)c2c1 | 0.69 µM | 0.52 µM | > 25 µM | –
26 | O=C1c2ccccc2C(=O)N1Cc1cn(CCCCNc2cc(/C=C/c3ccncc3)nc3ccc(Cl)cc23)nn1 | 1 µM | – | – | –
27 | OCCN1CCN(Cc2cn(CCCCNc3cc(/C=C/c4ccncc4)nc4ccc(Cl)cc34)nn2)CC1 | 0.67 µM | 0.64 µM | > 25 µM | –
28 | CCN(CC)Cc1cn(CCNc2cc(/C=C/c3ccncc3)nc3ccc(Cl)cc23)nn1 | 1.32 µM | – | – | –
